Measured values: ChEMBL document CHEMBL3774376, “Synthesis, and anticonvulsant activity of new amides derived from 3-methyl- or 3-ethyl-3-methyl-2,5-dioxo-pyrrolidin-1-yl-acetic acids” (Bioorg Med Chem, 2016)
The source made the active and inactive calls. The rule behind the calls is not given here.

Tests used:
Mus musculus [1] = assay: Antinociceptive activity in CD1 albino mouse assessed as reduction of formalin-induced licking response in neurogenic phase at 32.08 mg/kg, ip preincubated for 4 hrs measured after 5 mins; type: functional; design: scale not given: the % may be the effect or the level left
Mus musculus [2] = assay: Neurotoxicity in CD1 albino mouse assessed as acute motor impairment at 300 mg/kg, ip measured after 0.5 hrs by rotarod test; type: toxicity, organism-based; settings: in vivo
Outline: (§1)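 Male CD-1 mice given 30, 100 or 300 mg/kg ip in 0.5% methylcellulose, tested at 0.5 and 4 h. Motor impairment was scored as failure to keep balance for at least 1 min on a rod rotating at 10 rpm. Minimum dose causing impairment reported.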

Mus musculus [3] = organism: Mus musculus; assay: Protection index, ratio of TD50 for CD1 albino mouse to ED50 for protection against maximal electroshock-induced seizures in CD1 albino mouse
Outline: (§2)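 Quantitation in male CD-1 mice dosed ip at the previously estimated time of peak effect. Seizures were induced by MES or by sc pentylenetetrazole 85 mg/kg; rotarod at 10 rpm assessed motor impairment. Groups of six, at least three doses giving 10-90% effect.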

Mus musculus [4] = assay: Anticonvulsant activity in ip dosed CD1 albino mouse assessed as time to peak effect; type: functional; outline: as §2
Mus musculus [5] = assay: Local anesthetic activity in CD1 albino mouse assessed prolongation of time reaction at 1 % concentration after 20 secs by tail immersion test relative to vehicle control; type: functional
Outline: (§3)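 Compound at 1 or 2% in 0.5% methylcellulose, injected sc (0.2 ml) about 1 cm from the tail root of male CD-1 mice. After 15 min, the distal 3 cm of the tail was immersed in 50 ± 0.5 °C water and withdrawal time measured, cut off at 20 s. n=8; mean ± SEM; % prolongation relative to vehicle.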

Mus musculus [6] = assay: Anticonvulsant activity in ip dosed CD1 albino mouse assessed as protection against subcutaneous pentylenetetrazole-induced seizures; type: functional; outline: as §2
Mus musculus [7] = assay: Antinociceptive activity in CD1 albino mouse assessed as reduction of formalin-induced licking response in inflammatory phase at 32.08 mg/kg, ip preincubated for 4 hrs measured after 25 to 30 mins; type: functional; design: scale not given: the % may be the effect or the level left
Mus musculus [8] = assay: Anticonvulsant activity in ip dosed CD1 albino mouse assessed as protection against maximal electroshock-induced seizures; type: functional
Mus musculus [9] = assay: Anticonvulsant activity in CD1 albino mouse assessed as protection against subcutaneous pentylenetetrazole-induced seizures at 300 mg/kg, ip after 4 hrs; type: functional, organism-based
Outline: (§4)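 Male CD-1 mice (16-26 g), compounds ip in 0.5% methylcellulose/water at 30, 100 or 300 mg/kg, 3-4 per group. At 0.5 or 4 h, pentylenetetrazole 85 mg/kg was injected sc. Protection was absence of clonic convulsions (at least 5 s) over a 30 min observation. Minimum active dose recorded.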

Mus musculus [10] = assay: Anticonvulsant activity in CD1 albino mouse assessed as protection against subcutaneous pentylenetetrazole-induced seizures at 300 mg/kg, ip after 0.5 hrs; type: functional, organism-based; outline: as §4
Mus musculus [11] = assay: Neurotoxicity in CD1 albino mouse assessed as acute motor impairment at 100 to 300 mg/kg, ip after 4 hrs by rotarod test; type: toxicity, organism-based; settings: in vivo; outline: as §1
Mus musculus [12] = assay: Anticonvulsant activity in CD1 albino mouse assessed as protection against maximal electroshock-induced seizures at 100 to 300 mg/kg, ip after 4 hrs; type: functional; settings: read-out: MED
Mus musculus [13] = assay: Local anesthetic activity in CD1 albino mouse assessed prolongation of time reaction at 2 % concentration after 20 secs by tail immersion test relative to vehicle control; type: functional; outline: as §3
[14] = Neurotoxicity in ip dosed CD1 albino mouse assessed as acute motor impairment by rotarod test; type: toxicity, organism-based; settings: in vivo; outline: as §2
Mus musculus [15] = assay: Antinociceptive activity in CD1 albino mouse assessed as reduction of formalin-induced licking response in inflammatory phase at 32.08 mg/kg, ip preincubated for 4 hrs measured after 15 to 20 mins; type: functional; design: scale not given: the % may be the effect or the level left
Mus musculus [16] = assay: Anticonvulsant activity in CD1 albino mouse assessed as protection against maximal electroshock-induced seizures at 100 to 300 mg/kg, ip after 0.5 hrs; type: functional; settings: read-out: MED
Mus musculus [17] = assay: Protection index, ratio of TD50 for CD1 albino mouse to ED50 for protection against subcutaneous pentylenetetrazole-induced seizures in CD1 albino mouse; outline: as §2
Rattus norvegicus = organism: Rattus norvegicus; assay: Displacement of [3H]BTX from voltage-sensitive Na+ channel site 2 in rat cerebral cortex synaptoneurosomes at 100 uM after 60 mins by liquid scintillation spectroscopic analysis; type: tissue-based
Outline: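 Cerebral cortex synaptoneurosomes from rat, tested at 100 µM for inhibition of specific [3H]BTX binding to the voltage-sensitive Na+ channel site 2. Reported as % inhibition of control specific binding; run commercially.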

Mus musculus [18] = assay: Neurotoxicity in CD1 albino mouse assessed as acute motor impairment at 300 mg/kg, ip after 4 hrs by rotarod test; type: toxicity, organism-based; settings: in vivo; outline: as §1
Mus musculus [19] = organism: Mus musculus; assay: Protection index, ratio of TD50 for CD1 albino mouse to ED50 for protection against 32 mA-current- for 3 secs induced seizure in CD1 albino mouse by 6Hz psychomotor seizure test
Outline: (§5)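 6-Hz corneal stimulation at 32 mA (6 Hz, 3 s) in male CD-1 mice dosed ip. Groups of six received several doses until at least three points fell between 10 and 90% protection. […] PI = TD50/ED50 (rotarod).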

Mus musculus [20] = assay: Anticonvulsant activity in ip dosed CD1 albino mouse assessed as protection against 32 mA-current- for 3 secs induced seizure by 6Hz psychomotor seizure test; type: functional; outline: as §5
Mus musculus [21] = assay: Antinociceptive activity in CD1 albino mouse assessed as reduction of formalin-induced licking response in inflammatory phase at 70.08 mg/kg, ip preincubated for 30 mins measured after 25 to 30 mins; type: functional; design: scale not given: the % may be the effect or the level left
Mus musculus [22] = assay: Antinociceptive activity in CD1 albino mouse assessed as reduction of formalin-induced licking response in neurogenic phase at 70.08 mg/kg, ip preincubated for 30 mins measured after 5 mins; type: functional; design: scale not given: the % may be the effect or the level left
Mus musculus [23] = assay: Antinociceptive activity in CD1 albino mouse assessed as reduction of formalin-induced licking response in inflammatory phase at 70.08 mg/kg, ip preincubated for 30 mins measured after 15 to 20 mins; type: functional; design: scale not given: the % may be the effect or the level left
Mus musculus [24] = assay: Anticonvulsant activity in ip dosed CD1 albino mouse assessed as time to peak effect by 6Hz psychomotor seizure test; type: functional; outline: as §5
Mus musculus [25] = assay: Neurotoxicity in CD1 albino mouse assessed as acute motor impairment at 100 to 300 mg/kg, ip after 0.5 hrs by rotarod test; type: toxicity, organism-based; settings: in vivo; outline: as §1
Mus musculus [26] = assay: Anticonvulsant activity in CD1 albino mouse assessed as protection against subcutaneous pentylenetetrazole-induced seizures at 100 to 300 mg/kg, ip after 0.5 hrs; type: functional; settings: CD1, 0.5 h, read-out: MED; outline: as §4
Mus musculus [27] = assay: Antinociceptive activity in CD1 albino mouse assessed as reduction of formalin-induced licking response in inflammatory phase at 82.74 mg/kg, ip preincubated for 30 mins measured after 25 to 30 mins; type: functional; design: scale not given: the % may be the effect or the level left
Mus musculus [28] = assay: Antinociceptive activity in CD1 albino mouse assessed as reduction of formalin-induced licking response in neurogenic phase at 82.74 mg/kg, ip preincubated for 30 mins measured after 5 mins; type: functional; design: scale not given: the % may be the effect or the level left
Mus musculus [29] = assay: Antinociceptive activity in CD1 albino mouse assessed as reduction of formalin-induced licking response in inflammatory phase at 82.74 mg/kg, ip preincubated for 30 mins measured after 15 to 20 mins; type: functional; design: scale not given: the % may be the effect or the level left
Mus musculus [30] = assay: Antinociceptive activity in CD1 albino mouse assessed as reduction of formalin-induced licking response in inflammatory phase at 82.74 mg/kg, ip preincubated for 30 mins measured after 20 to 25 mins; type: functional; design: scale not given: the % may be the effect or the level left

Row | Structure (SMILES) | Activity (Mus musculus [2]) | Ratio TD50/ED50 (Mus musculus [3]) | Time (Mus musculus [4]) [h] | ED50 (Mus musculus [6]) [mg/kg] | ED50 (Mus musculus [8]) [mg/kg] | Activity (Mus musculus [9]) | Activity (Mus musculus [10]) | minimal effective dose (Mus musculus [12]) [mg/kg] | Activity (Mus musculus [13]) [%] | TD50 [14] [mg/kg] | minimal effective dose (Mus musculus [16]) [mg/kg] | Ratio TD50/ED50 (Mus musculus [17]) | inhibition (Rattus norvegicus) [%] | Activity (Mus musculus [18]) | also measured
1 | CC1CC(=O)N(CC(=O)N2CCN(c3ccc(Cl)cc3)CC2)C1=O (centres undefined) | Non-toxic | >15.59 | 4 | > 250 | 32.1 | inactive | inactive | 30 | 124 | > 500 | 100 | >2 | 20.9 |  | Activity (Mus musculus [1]): 76%; Activity (Mus musculus [5]): 26%; Activity (Mus musculus [7]): 86%; MTC (Mus musculus [11]): 300 mg/kg; Activity (Mus musculus [15]): 91%
2 | CCC1(C)CC(=O)N(CC(=O)N2CCN(c3cccc(C(F)(F)F)c3)CC2)C1=O (centres undefined) |  | 4.06 | 0.5 |  | 70.1 | inactive | inactive | 100 | 46 | 285 | 100 |  | 63.5 | Non-toxic | Ratio TD50/ED50 (Mus musculus [19]): 3.15; ED50 (Mus musculus [20]): 90.3 mg/kg; Activity (Mus musculus [21]): 99%; Activity (Mus musculus [22]): 40%; Activity (Mus musculus [23]): 100%; Time (Mus musculus [24]): 0.5 h; MTC (Mus musculus [25]): 300 mg/kg
3 | CC1CC(=O)N(CC(=O)N2CCN(c3cccc(Cl)c3)CC2)C1=O (centres undefined) | Non-toxic | 3.91 | 1 | 40.3 | 82.7 | inactive |  | 300 | 17 | 323 | 100 | 8 | 28.5 | Non-toxic | minimal effective dose (Mus musculus [26]): 100 mg/kg; Activity (Mus musculus [27]): 96%; Activity (Mus musculus [28]): 67%; Activity (Mus musculus [29]): 98%; Activity (Mus musculus [30]): 100%
